Measured values from ChEMBL document CHEMBL1127023, “Nonpeptide angiotensin II receptor antagonists. Synthesis and biological activity of benzimidazoles” (J Med Chem, 1993).
pIC50: −log10 of the molar value.

What was measured:
[1] = In vitro for inhibition of specific binding of [125I]-angiotensin II (0.2 nM) to bovine adrenal cortex
Rattus norvegicus [2] = experiment: In vivo inhibition of angiotensin II (0.1 ug/kg) induced increase in blood pressure in conscious male rat at 10 mg/kg for 3h/7h; assay type: functional
How it was run: (§1)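 Conscious male Jcl:Sprague-Dawley rats (300–400 g), femoral artery and vein cannulated under pentobarbital the day before. AII 100 ng/kg iv was given twice as control. Compound was dosed orally as a gum arabic suspension, then AII challenges were repeated. Pressor-response inhibition was read at 3 and 7 h after dosing, from duplicate experiments.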

[3] = biological target: Angiotensin II receptor (Rattus norvegicus) (UniProt P29089+P25095+P35351); experiment: In vivo inhibition of angiotensin II (0.1 ug/kg) induced increase in blood pressure in conscious male rat at 3 mg/kg for 3h/7h.; assay type: functional, organism-based; set-up: dose 3 mg/kg
How it was run: as §1

Rattus norvegicus [4] = experiment: In vivo for inhibition of the Angiotensin II (0.1 ug/kg) induced increase in blood pressure in conscious male rat at 30 mg/kg for 3h/7h; assay type: functional
How it was run: as §1

[5] = In vitro for inhibition of specific binding of [125I]-angiotensin II (0.02 nM) to bovine adrenal cortex; assay type: tissue-based, Bos taurus
Rattus norvegicus [6] = experiment: In vivo for inhibition of the Angiotensin II (0.1 ug/kg) induced increase in blood pressure in conscious male rat at 100 mg/kg for 3h/7h; assay type: functional
How it was run: as §1

Rattus norvegicus [7] = experiment: In vivo for inhibition of the Angiotensin II (0.1 ug/kg) induced increase in blood pressure in conscious male rat at 10 mg/kg for 0.5h/1h; assay type: functional
Rattus norvegicus [8] = experiment: In vivo inhibition of angiotensin II (0.1 ug/kg)-induced increase in blood pressure in conscious male rat at 10 mg/kg for 3h/7h; assay type: functional
How it was run: as §1

## CCCCc1nc2c(C(=O)O)cccc2n1Cc1ccc(-c2ccccc2-c2nn[nH]n2)cc1
[1]
  pIC50: < 5.00
Rattus norvegicus [2]
  inhibition in vivo at 10 mg/kg: 19%

## CCCCc1nc2cccc(CN(C)C)c2n1Cc1ccc(-c2ccccc2-c2nn[nH]n2)cc1
[3]
  inhibition: 12%
[1]
  pIC50: 5.62

## CCCCc1nc2cc(Cl)cc(C(=O)O)c2n1Cc1ccc(-c2ccccc2-c2nn[nH]n2)cc1
[3]
  inhibition: 23%

## CCCCc1nc2cc(C(=O)O)ccc2n1Cc1ccc(-c2ccccc2-c2nn[nH]n2)cc1
[3]
  inhibition: 7%
[1]
  pIC50: 5.26

## CCCCc1nc2cccc(C(=O)O)c2n1Cc1ccc(-c2ccccc2-c2nnnn2C)cc1
[3]
  inhibition: 77%
[1]
  pIC50: 5.47

## CCCCc1nc2ccc(C)c(C(=O)OCC)c2n1Cc1ccc(-c2ccccc2-c2nn[nH]n2)cc1
[3]
  inhibition: 13%
Rattus norvegicus [4]
  inhibition in vivo at 30 mg/kg: 100%
[5]
  pIC50: 6.04

## CCCCc1nc2cccc(C(=O)O)c2n1Cc1ccc(-c2ccccc2C(=O)O)cc1
[3]
  inhibition: 2%
Rattus norvegicus [4]
  inhibition in vivo at 30 mg/kg: 46%
[1]
  pIC50: 6.18

## CCCCc1nc2cc(OC)ccc2n1Cc1ccc(-c2ccccc2-c2nn[nH]n2)cc1
Rattus norvegicus [6]
  inhibition in vivo at 100 mg/kg: 84%
Rattus norvegicus [7]
  inhibition in vivo at 10 mg/kg: 60%
[1]
  pIC50: 6.04

## CCCCc1nc2ccccc2n1Cc1ccc(-c2ccccc2C(=O)O)cc1
Rattus norvegicus [6]
  inhibition in vivo at 100 mg/kg: 45%
Rattus norvegicus [7]
  inhibition in vivo at 10 mg/kg: 20%
[1]
  pIC50: 5.96

## CCCCc1nc2ccc(C)c(C(=O)O)c2n1Cc1ccc(-c2ccccc2-c2nn[nH]n2)cc1
[3]
  inhibition: 40%
[1]
  pIC50: 6.47

## CCCCc1nc2cccc(O)c2n1Cc1ccc(-c2ccccc2-c2nn[nH]n2)cc1
[3]
  inhibition: 2%
Rattus norvegicus [4]
  inhibition in vivo at 30 mg/kg: 56%
[1]
  pIC50: 5.96

## CCCCc1nc2cccc(CO)c2n1Cc1ccc(-c2ccccc2-c2nn[nH]n2)cc1
[3]
  inhibition: 16%
Rattus norvegicus [4]
  inhibition in vivo at 30 mg/kg: 41%
[1]
  pIC50: 6.35

## CCCCc1nc2cc(C)cc(C(=O)O)c2n1Cc1ccc(-c2ccccc2-c2nn[nH]n2)cc1
[3]
  inhibition: 80%
[1]
  pIC50: 5.89

## CCCCc1nc2cc(C(=O)OC)ccc2n1Cc1ccc(-c2ccccc2-c2nn[nH]n2)cc1
Rattus norvegicus [6]
  inhibition in vivo at 100 mg/kg: -13%
[1]
  pIC50: 6.13

## CCCCc1nc2cccc(CC(=O)OCC)c2n1Cc1ccc(-c2ccccc2-c2nn[nH]n2)cc1
[3]
  inhibition: 24%
Rattus norvegicus [4]
  inhibition in vivo at 30 mg/kg: 82%
[1]
  pIC50: 6.60

## CCCCc1nc2ccc(C(=O)OC)cc2n1Cc1ccc(-c2ccccc2-c2nn[nH]n2)cc1
Rattus norvegicus [4]
  inhibition in vivo at 30 mg/kg: 0%
[1]
  pIC50: 6.36

## CCCCc1nc2cc(Cl)ccc2n1Cc1ccc(-c2ccccc2-c2nn[nH]n2)cc1
Rattus norvegicus [4]
  inhibition in vivo at 30 mg/kg: -8%
Rattus norvegicus [7]
  inhibition in vivo at 10 mg/kg: 45%
[1]
  pIC50: 5.82

## CCCCc1nc2ccc(OC)cc2n1Cc1ccc(-c2ccccc2-c2nn[nH]n2)cc1
Rattus norvegicus [6]
  inhibition in vivo at 100 mg/kg: 5%
Rattus norvegicus [7]
  inhibition in vivo at 10 mg/kg: 77%
[1]
  pIC50: 5.96

## CCCCc1nc2cc(Cl)cc(C(=O)OC)c2n1Cc1ccc(-c2ccccc2-c2nn[nH]n2)cc1
[3]
  inhibition: 57%
[1]
  pIC50: 6.36

## CCCCc1nc2cccc(C(=O)OCC)c2n1Cc1ccc(-c2ccccc2-c2nn[nH]n2)cc1
[3]
  inhibition: 51%
[1]
  pIC50: 5.85

## CCCCc1nc2c(C(N)=O)cccc2n1Cc1ccc(-c2ccccc2-c2nn[nH]n2)cc1
Rattus norvegicus [4]
  inhibition in vivo at 30 mg/kg: 28%

## CCCCc1nc2ccc(Cl)cc2n1Cc1ccc(-c2ccccc2-c2nn[nH]n2)cc1
Rattus norvegicus [4]
  inhibition in vivo at 30 mg/kg: 18%
Rattus norvegicus [7]
  inhibition in vivo at 10 mg/kg: 23%
[1]
  pIC50: 5.51

## CCCCc1nc2cccc(C)c2n1Cc1ccc(-c2ccccc2-c2nn[nH]n2)cc1
[3]
  inhibition: 8%
[1]
  pIC50: 6.48

## CCCCc1nc2cccc(OC)c2n1Cc1ccc(-c2ccccc2-c2nn[nH]n2)cc1
[3]
  inhibition: -6%
[1]
  pIC50: 5.55

## CCCCc1nc2ccccc2n1Cc1ccc(-c2ccccc2-c2nn[nH]n2)cc1
Rattus norvegicus [8]
  inhibition in vivo at 10 mg/kg: 13%
Rattus norvegicus [4]
  inhibition in vivo at 30 mg/kg: 18%
Rattus norvegicus [7]
  inhibition in vivo at 10 mg/kg: 52%
[1]
  pIC50: 6.05

## CCCCc1nc2cc(C)cc(C(=O)OC)c2n1Cc1ccc(-c2ccccc2-c2nn[nH]n2)cc1
[3]
  inhibition: 41%
[1]
  pIC50: 6.06

## CCCCc1nc2cccc(C(=O)O)c2n1Cc1ccc(-c2ccccc2-c2nn[nH]n2)cc1
[3]
  inhibition: 91%
[1]
  pIC50: 6.26

## CCCCc1nc2ccc(C(=O)O)cc2n1Cc1ccc(-c2ccccc2-c2nn[nH]n2)cc1
Rattus norvegicus [4]
  inhibition in vivo at 30 mg/kg: 9%
[1]
  pIC50: 5.05

## CCCCc1nc2cccc(CC(=O)O)c2n1Cc1ccc(-c2ccccc2-c2nn[nH]n2)cc1
[1]
  pIC50: 5.59

## CCCCc1nc2cccc(C(=O)OC)c2n1Cc1ccc(-c2ccccc2-c2nn[nH]n2)cc1
[3]
  inhibition: 78%
[1]
  pIC50: 6.49

## CCCCc1nc2cccc(C(=O)NC(C)C)c2n1Cc1ccc(-c2ccccc2-c2nn[nH]n2)cc1
[1]
  pIC50: 6.27

## CCCCc1nc2c(C(=O)OC)cccc2n1Cc1ccc(-c2ccccc2-c2nn[nH]n2)cc1
Rattus norvegicus [4]
  inhibition in vivo at 30 mg/kg: 9%
[1]
  pIC50: 5.14

## CCCCc1nc2cccc(COC)c2n1Cc1ccc(-c2ccccc2-c2nn[nH]n2)cc1
[3]
  inhibition: 54%
[1]
  pIC50: 6.22

## CCCCOC(=O)c1cccc2nc(CCCC)n(Cc3ccc(-c4ccccc4-c4nn[nH]n4)cc3)c12
[3]
  inhibition: 9%
Rattus norvegicus [4]
  inhibition in vivo at 30 mg/kg: 78%
[1]
  pIC50: 5.92
